Activity calls are given as the source filed them. The calls are words filed in the database; no cut-off is given here. A value given as a limit tells only on which side of the number the result lay.

The source of these data is ChEMBL document CHEMBL2057171, “Arylstibonic acids are potent and isoform-selective inhibitors of Cdc25a and Cdc25b phosphatases” (Bioorg Med Chem, 2012).

One experiment is filed under the species Rattus norvegicus. Briefly: Inhibition of rat GST-tagged synaptojanin SAC1 domain expressed in Escherichia coli XL-1 blue using I(1,4,5))P3 as substrate at 5 uM by malachite green assay. The procedure, abridged: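 GST-synaptojanin was expressed in E. coli XL-1 blue (1 mM IPTG, 18°C, 24 h) and purified on glutathione sepharose. Substrate: 50 µM PI(4)P in octylglucoside mixed micelles for synaptojanin; 50 µM I(1,4,5)P3 for SAC1. Assay ran at 37°C in 100 mM Tris pH 7.4, 4 mM MgCl2 with 5 µM compound. Malachite green stopped the reaction, colour developed 10 min, and absorbance was read at 625 nm. Heat-denatured enzyme served as blank. Triplicates.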

The target in experiment [1] is Receptor-type tyrosine-protein phosphatase beta (Homo sapiens) (UniProt P23467). Briefly: Inhibition of PTP-beta receptor using p-NPP as substrate at 5 uM by colorimetric analysis. In short, it runs like this: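 Purchased PTP-β assayed with 1 mM p-NPP (near KM) in 25 mM Hepes pH 7.4, 50 mM NaCl, 5 mM DTT; arylstibonate fixed at 5 µM. The reaction was started by adding p-NPP in water, and p-nitrophenol release was read at 405 nm. Reported as % inhibition from triplicates, with standard error.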

Experiment [2] concerns the target M-phase inducer phosphatase 1 (Homo sapiens) (UniProt P30304). The experiment can be described thus: Reversible inhibition of N-terminal His-tagged Cdc25a catalytic domain expressed in Escherichia coli BL21(DE3) using 3-O-Methylfluorescein phosphate as substrate at 4 times IC50 by 10-fold dilution method. The procedure, abridged:
(§1)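 Reversibility test by dilution. Cdc25a or Cdc25b is preincubated with arylstibonate, then diluted 10-fold in reaction buffer (100 mM Tris pH 7.4, 2 mM DTT). Activity is then measured in the OMFP fluorescence assay (ex 485/em 525 nm, 20 °C) and expressed as % of the uninhibited reaction.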

Experiment [3] deals with M-phase inducer phosphatase 2 (Homo sapiens) (UniProt P30305). Briefly: Mixed-type inhibition of N-terminal His-tagged Cdc25b catalytic domain expressed in Escherichia coli BL21(DE3) using 3-O-Methylfluorescein phosphate as substrate by Michaelis-Menten plot analysis. In short, it runs like this:
(§2)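 Steady-state kinetics of the Cdc25a and Cdc25b catalytic domains with varying OMFP and several arylstibonate concentrations. Run at 20 °C in 100 mM Tris pH 7.4 with 2 mM DTT, after a 10 min RT enzyme–inhibitor preincubation. Fluorescence read at ex 485/em 525 nm. Michaelis–Menten plots give apparent Km and Vmax; secondary plots give Ki.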

Experiment [4] has the same target. The experiment can be described thus: Reversible inhibition of N-terminal His-tagged Cdc25b catalytic domain expressed in Escherichia coli BL21(DE3) using 3-O-Methylfluorescein phosphate as substrate at 4 times IC50 by 10-fold dilution method. The procedure, abridged:
as §1

Experiment [5] deals with M-phase inducer phosphatase 1 (Homo sapiens) (UniProt P30304). Briefly: Mixed-type inhibition of N-terminal His-tagged Cdc25a catalytic domain expressed in Escherichia coli BL21(DE3) using 3-O-Methylfluorescein phosphate as substrate by Michaelis-Menten plot analysis. The procedure, abridged:
as §2

M-phase inducer phosphatase 2 (Homo sapiens), sequence (P30305 whole entry, the tested form may be a part): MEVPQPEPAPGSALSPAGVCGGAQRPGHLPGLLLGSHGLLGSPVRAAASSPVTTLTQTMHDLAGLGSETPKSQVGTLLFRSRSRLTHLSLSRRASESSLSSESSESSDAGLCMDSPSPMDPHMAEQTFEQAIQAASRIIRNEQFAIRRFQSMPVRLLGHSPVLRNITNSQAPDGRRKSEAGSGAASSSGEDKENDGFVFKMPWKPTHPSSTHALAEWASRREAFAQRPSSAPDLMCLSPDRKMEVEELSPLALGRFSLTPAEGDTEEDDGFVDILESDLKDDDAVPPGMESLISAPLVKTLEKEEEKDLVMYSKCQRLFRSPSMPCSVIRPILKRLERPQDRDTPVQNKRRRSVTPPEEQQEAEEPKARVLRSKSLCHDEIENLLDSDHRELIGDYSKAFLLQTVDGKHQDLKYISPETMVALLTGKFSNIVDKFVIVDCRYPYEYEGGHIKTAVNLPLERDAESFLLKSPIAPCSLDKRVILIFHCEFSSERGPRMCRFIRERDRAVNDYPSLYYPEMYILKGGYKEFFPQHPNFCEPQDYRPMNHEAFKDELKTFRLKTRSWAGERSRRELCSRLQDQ
Receptor-type tyrosine-protein phosphatase beta (Homo sapiens), sequence (P23467 whole entry, looked up): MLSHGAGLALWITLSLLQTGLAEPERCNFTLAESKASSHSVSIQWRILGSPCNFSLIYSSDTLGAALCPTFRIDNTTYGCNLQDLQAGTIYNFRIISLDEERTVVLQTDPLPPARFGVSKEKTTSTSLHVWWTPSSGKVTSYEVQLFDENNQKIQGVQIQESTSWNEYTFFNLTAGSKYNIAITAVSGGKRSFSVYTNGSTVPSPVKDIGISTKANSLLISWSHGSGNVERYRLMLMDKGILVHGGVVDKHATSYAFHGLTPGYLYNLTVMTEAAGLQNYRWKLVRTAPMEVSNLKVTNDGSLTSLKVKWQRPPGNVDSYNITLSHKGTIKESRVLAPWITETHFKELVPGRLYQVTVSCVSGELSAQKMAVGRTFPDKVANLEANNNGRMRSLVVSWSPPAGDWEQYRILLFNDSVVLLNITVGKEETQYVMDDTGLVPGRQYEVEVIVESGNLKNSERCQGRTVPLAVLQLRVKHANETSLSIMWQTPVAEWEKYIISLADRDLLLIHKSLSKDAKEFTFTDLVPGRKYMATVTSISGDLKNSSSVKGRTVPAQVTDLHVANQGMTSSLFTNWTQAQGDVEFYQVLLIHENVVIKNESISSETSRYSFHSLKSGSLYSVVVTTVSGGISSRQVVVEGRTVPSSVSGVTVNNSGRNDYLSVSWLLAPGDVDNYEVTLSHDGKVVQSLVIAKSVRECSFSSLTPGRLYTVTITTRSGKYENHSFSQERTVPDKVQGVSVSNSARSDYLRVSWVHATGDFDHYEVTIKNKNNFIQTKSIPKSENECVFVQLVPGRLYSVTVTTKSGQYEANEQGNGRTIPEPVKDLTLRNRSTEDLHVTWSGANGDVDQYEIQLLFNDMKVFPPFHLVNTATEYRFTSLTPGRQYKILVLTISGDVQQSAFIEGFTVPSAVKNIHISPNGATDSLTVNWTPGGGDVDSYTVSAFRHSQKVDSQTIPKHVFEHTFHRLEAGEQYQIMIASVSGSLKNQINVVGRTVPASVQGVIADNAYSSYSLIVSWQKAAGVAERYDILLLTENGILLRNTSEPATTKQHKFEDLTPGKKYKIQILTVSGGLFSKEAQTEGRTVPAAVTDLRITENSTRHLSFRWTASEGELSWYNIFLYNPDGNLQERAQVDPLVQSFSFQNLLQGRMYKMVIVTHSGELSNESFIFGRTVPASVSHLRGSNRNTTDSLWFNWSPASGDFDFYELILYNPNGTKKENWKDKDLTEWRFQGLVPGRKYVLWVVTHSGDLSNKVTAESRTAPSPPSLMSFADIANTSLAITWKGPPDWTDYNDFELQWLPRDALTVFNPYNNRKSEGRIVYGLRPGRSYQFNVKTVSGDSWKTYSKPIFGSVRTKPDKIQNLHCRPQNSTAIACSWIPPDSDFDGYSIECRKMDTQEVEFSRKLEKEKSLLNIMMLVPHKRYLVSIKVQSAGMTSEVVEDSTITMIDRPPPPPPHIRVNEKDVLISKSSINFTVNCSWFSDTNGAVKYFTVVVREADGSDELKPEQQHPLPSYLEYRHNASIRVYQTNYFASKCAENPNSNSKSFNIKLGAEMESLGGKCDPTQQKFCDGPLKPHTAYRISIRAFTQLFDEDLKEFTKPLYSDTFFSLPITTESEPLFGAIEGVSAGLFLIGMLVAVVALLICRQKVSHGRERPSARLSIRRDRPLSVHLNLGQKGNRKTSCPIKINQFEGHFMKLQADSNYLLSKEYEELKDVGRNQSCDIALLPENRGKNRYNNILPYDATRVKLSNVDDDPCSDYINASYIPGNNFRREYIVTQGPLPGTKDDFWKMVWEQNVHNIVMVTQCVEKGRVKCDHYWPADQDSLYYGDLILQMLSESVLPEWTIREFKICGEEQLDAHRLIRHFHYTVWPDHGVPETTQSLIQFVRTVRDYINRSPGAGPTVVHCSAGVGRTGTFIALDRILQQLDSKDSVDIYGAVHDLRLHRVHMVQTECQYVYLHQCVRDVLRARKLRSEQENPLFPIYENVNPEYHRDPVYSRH
M-phase inducer phosphatase 1 (Homo sapiens), sequence (P30304 whole entry, the tested form may be a part): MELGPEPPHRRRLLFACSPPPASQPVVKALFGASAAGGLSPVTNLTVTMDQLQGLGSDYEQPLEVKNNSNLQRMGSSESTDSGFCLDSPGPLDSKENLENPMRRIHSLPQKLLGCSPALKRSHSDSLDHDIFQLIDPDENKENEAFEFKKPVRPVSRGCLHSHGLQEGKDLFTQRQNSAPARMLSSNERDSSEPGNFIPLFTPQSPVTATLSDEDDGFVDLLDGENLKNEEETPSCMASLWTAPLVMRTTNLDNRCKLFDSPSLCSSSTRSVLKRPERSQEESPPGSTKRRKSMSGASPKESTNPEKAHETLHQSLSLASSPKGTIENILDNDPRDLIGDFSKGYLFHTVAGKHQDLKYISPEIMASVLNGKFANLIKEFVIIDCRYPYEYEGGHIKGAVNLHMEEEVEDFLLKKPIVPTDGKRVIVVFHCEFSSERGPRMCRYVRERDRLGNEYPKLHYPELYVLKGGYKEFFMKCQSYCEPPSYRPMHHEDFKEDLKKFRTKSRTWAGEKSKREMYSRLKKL

By inhibition is commonly meant the share of the control response that was lost under treatment. Consider 2-nitrophenylstibonic acid, for which the inhibition in the experiment listed under Rattus norvegicus was over 40%; in experiment [1], over 90%.
As for (E)-3-(3-stibonophenyl)acrylic acid, the inhibition result in experiment [2], in experiment [3], in experiment [4] and in experiment [5] was “Active” each time. Further, the inhibition in the experiment listed under Rattus norvegicus was over 40%; in experiment [1] it was over 90%.
On to 4-stibonophthalic acid, for which the inhibition in the experiment listed under Rattus norvegicus was under 40%; in experiment [1], 51%.
In the case of 2-nitro-4-stibonobenzoic acid, the inhibition in the experiment filed under Rattus norvegicus is over 40%; in experiment [1], over 90%.
For PHENYLSTIBONIC ACID, in that order: under 40% and “inactive”.
With 2-(3-stibonobenzyl)malonic acid, the inhibition was over 40% in the experiment listed under Rattus norvegicus and over 90% in experiment [1].
For 4-benzamidophenylstibonic acid, in that order: over 40% and over 90%.
For “3-(3-ethoxy-2-(ethoxycarbonyl)-3-oxopropyl)phenylstibonic acid”, in that order: under 40% and “inactive”.
The matching figures for 3-(methoxycarbonyl)phenylstibonic acid: under 40% and “inactive”.
In the case of “4-(2-ethoxy-2-oxoethyl)phenylstibonic acid”, the inhibition in the experiment listed under Rattus norvegicus is over 40%; in experiment [1] it was over 90%.
The matching figures for 3-nitrophenylstibonic acid: under 40% and 50%.
With 2-(3-stibonophenoxy)acetic acid, the inhibition in the experiment listed under Rattus norvegicus was over 40%; in experiment [1], over 90%.
For 3-stibonobenzoic acid, in that order: under 40% and 78%.
In the case of “4-((4-hydroxyphenyl)diazenyl)phenylstibonic acid”, the inhibition in the experiment listed under Rattus norvegicus was over 40%; in experiment [1], over 90%.
Regarding 3-(3-stibonophenyl)propanoic acid, the inhibition entry in experiment [2], in experiment [3], in experiment [4] and in experiment [5] was “Active” throughout. The inhibition in the experiment listed under Rattus norvegicus was over 40%; in experiment [1], over 90%.
Substance 4-hydroxyphenylstibonic acid showed an inhibition in the experiment filed under Rattus norvegicus of under 40%. Besides, the inhibition entry in experiment [1] is “inactive”.
The matching figures for 4-stibonobenzoic acid: under 40% and 72%.
The matching figures for 2-(4-stibonobenzyl)malonic acid: under 40% and 67%.
Consider 4-iodophenylstibonic acid, for which the inhibition in the experiment listed under Rattus norvegicus is over 40%; in experiment [1] it was over 90%.
